From ChEMBL document CHEMBL1157540, “2-Arylthiomorpholine derivatives as potent and selective monoamine oxidase B inhibitors” (Bioorg Med Chem, 2010)

How the values were obtained:
[1] = species on record: Rattus norvegicus; test: Selectivity ratio of Ki for rat MAOA to Ki for rat MAOB
Method in brief: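 Ki(rMAO-A)/Ki(rMAO-B), each from rat brain mitochondrial IC50 by Cheng–Prusoff (5-HT for MAO-A, Km 100 μM; DMAPEA for MAO-B, Km 5 μM; HPLC-electrochemical detection).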

[2] = target: T1, Amine oxidase [flavin-containing] A (Rattus norvegicus, UniProt P21396); test: Inhibition of MAOA in rat brain mitochondrial suspension; format: tissue-based
T1 sequence (P21396 whole entry): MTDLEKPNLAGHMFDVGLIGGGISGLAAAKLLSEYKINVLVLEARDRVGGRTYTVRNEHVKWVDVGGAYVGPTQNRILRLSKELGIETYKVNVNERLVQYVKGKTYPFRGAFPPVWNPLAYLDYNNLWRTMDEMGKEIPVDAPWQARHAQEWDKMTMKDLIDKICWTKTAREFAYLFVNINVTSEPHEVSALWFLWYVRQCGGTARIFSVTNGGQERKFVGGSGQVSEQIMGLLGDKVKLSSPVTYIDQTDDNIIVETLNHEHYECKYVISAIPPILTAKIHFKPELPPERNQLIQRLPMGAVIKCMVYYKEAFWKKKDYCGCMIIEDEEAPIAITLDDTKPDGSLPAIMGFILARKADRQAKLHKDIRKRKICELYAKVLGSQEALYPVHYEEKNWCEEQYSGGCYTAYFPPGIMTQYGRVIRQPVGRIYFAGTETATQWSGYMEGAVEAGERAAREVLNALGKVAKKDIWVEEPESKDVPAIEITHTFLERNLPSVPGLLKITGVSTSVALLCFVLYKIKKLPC
Method in brief: (§1)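 Rat brain mitochondria; MAO-A substrate 5-HT, MAO-B substrate DMAPEA; metabolites measured by HPLC with electrochemical detection. Percent inhibition relative to enzyme treated alike without inhibitor; IC50 from inhibition vs –log concentration (mean ± SD, at least two independent experiments, each in triplicate). Ki by Cheng–Prusoff with Km 100 μM (5-HT, MAO-A) and 5 μM (DMAPEA, MAO-B).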

[3] = target: T2, Amine oxidase [flavin-containing] B (Homo sapiens, UniProt P27338); test: Inhibition of human recombinant MAOB by spectrophotometrically
T2 sequence (P27338 whole entry): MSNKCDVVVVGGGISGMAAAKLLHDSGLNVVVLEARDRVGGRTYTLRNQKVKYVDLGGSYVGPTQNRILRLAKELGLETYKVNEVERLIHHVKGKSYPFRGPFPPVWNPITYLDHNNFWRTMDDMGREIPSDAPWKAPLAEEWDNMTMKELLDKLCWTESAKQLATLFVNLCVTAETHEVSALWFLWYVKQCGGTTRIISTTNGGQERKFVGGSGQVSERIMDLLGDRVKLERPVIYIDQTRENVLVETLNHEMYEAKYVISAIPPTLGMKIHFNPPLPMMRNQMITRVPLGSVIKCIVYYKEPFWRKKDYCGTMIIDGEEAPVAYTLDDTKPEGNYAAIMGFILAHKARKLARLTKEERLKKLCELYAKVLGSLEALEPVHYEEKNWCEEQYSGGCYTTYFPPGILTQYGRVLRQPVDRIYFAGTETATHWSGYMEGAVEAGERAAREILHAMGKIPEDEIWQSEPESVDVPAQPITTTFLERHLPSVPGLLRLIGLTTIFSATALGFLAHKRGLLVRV
Method in brief: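 Purified human recombinant MAO-B; benzylamine substrate in 50 mM Hepes pH 7.5 with 0.5% (w/v) reduced Triton X-100 at 25 °C. Benzaldehyde formation monitored at 250 nm. Ki from full kinetic determinations (initial velocities at varied inhibitor levels; Lineweaver–Burk analysis).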

[4] = target: T3, Amine oxidase [flavin-containing] A (Homo sapiens, UniProt P21397); test: Inhibition of human recombinant MAOA by spectrophotometrically
T3 sequence (P21397 whole entry): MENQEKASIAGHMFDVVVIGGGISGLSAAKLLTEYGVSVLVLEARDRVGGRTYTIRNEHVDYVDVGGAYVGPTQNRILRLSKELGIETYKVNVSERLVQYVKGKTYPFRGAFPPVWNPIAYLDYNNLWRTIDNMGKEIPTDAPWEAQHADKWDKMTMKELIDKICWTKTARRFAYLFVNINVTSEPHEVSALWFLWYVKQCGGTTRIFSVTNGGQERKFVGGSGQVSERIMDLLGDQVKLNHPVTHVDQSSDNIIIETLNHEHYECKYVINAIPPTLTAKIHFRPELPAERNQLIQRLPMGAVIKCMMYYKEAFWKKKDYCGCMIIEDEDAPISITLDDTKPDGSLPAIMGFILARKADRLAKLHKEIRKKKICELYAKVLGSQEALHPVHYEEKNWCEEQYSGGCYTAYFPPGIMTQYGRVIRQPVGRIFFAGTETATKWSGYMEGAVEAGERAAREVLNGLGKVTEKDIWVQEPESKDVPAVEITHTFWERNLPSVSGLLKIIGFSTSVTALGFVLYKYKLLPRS
Method in brief: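 Purified human recombinant MAO-A; initial oxidation rates read spectrophotometrically at 30 °C in 50 mM potassium phosphate pH 7.4 with 0.05% Triton X-100. Kynuramine 0.1–0.9 mM at six inhibitor concentrations spanning 10-fold; product followed at 314 nm. Ki taken directly from full kinetic analysis; errors from a single kinetic analysis.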

[5] = target: T4, Amine oxidase [flavin-containing] B (Rattus norvegicus, UniProt P19643); test: Inhibition of MAOB in rat brain mitochondrial suspension; format: tissue-based; method in brief: as §1
T4 sequence (P19643 whole entry): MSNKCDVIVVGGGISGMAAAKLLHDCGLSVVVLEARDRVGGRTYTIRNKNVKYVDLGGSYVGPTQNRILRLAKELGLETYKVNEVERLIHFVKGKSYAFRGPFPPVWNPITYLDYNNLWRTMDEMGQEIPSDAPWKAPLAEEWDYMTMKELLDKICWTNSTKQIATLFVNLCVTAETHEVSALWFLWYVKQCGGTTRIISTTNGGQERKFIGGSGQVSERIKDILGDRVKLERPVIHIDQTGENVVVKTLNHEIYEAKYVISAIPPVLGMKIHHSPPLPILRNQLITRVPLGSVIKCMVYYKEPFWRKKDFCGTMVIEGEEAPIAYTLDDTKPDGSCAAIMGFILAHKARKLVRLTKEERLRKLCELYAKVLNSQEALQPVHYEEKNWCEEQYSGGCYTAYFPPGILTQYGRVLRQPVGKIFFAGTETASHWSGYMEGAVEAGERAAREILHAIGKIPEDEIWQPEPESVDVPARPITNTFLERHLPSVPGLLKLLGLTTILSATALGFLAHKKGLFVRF

[6] = species on record: Homo sapiens; test: Selectivity ratio of Ki for human MAOA to Ki for human MAOB

Row | Structure (SMILES) | Ratio Ki [1] | Ki [2] | Ki [3] | Ki [4] | Ki [5] | Ratio Ki [6]
1 | O=C1CSC(c2ccccc2)CN1 (racemic) | 1 | 9.19 µM | > 100 µM | > 100 µM | 9.58 µM | 
2 | CCCOc1ccc(C2CNC(=O)CS2)cc1 (racemic) | 6 | 8.68 µM | 2.4 µM | 40 µM | 1.49 µM | 16.7
3 | CCOc1ccc(C2CNCCS2)cc1 (racemic) | 1 | 2.17 µM | 2.1 µM | 9.6 µM | 2.17 µM | 5
4 | CCCCOc1ccc(C2CNCCS2)cc1 (racemic) | 52 | 14.1 µM | 0.068 µM | 2.5 µM | 0.27 µM | 37
5 | c1ccc(COc2ccc(C3CNCCS3)cc2)cc1 (racemic) | 146 | 19 µM | 0.038 µM | > 100 µM | 0.13 µM | > 2600
6 | COc1ccc(C2CNC(=O)CS2)cc1 (racemic) | 0.68 | 9.28 µM | > 100 µM | > 100 µM | 13.6 µM | 
7 | CCOc1ccc(C2CNC(=O)CS2)cc1 (racemic) | 3.6 | 12.3 µM | 16.9 µM | 60 µM | 3.4 µM | 3.5
8 | CCCCOc1ccc(C2CNC(=O)CS2)cc1 (racemic) | 318 | 50.9 µM | 0.46 µM | 10 µM | 0.16 µM | 22
9 | O=C1CSC(c2ccc(OCc3ccccc3)cc2)CN1 (racemic) | 373 | 27.5 µM | 0.048 µM | > 100 µM | 0.074 µM | > 2000
10 | COc1ccc(C2CNCCS2)cc1 (racemic) | 1.7 | 6.39 µM | > 100 µM | 16.2 µM | 3.85 µM | 
11 | CCCOc1ccc(C2CNCCS2)cc1 (racemic) | 4 | 3.69 µM | 0.13 µM | 6.62 µM | 0.98 µM | 51
12 | c1ccc(C2CNCCS2)cc1 (racemic) | 5 | 10.6 µM | > 100 µM | > 100 µM | 2.23 µM | 
13 | C[C@H](N)Cc1ccccc1 [DEXTROAMPHETAMINE] | > 0.12 | 12.2 µM | 280 µM | 14.4 µM | > 100 µM | 0.05
